“Also recorded” adds a separate entry of the source. Ends that are not written are not given here. * marks the point of attachment. Biotin = O=C1N[C@H]2[C@H](CS[C@H]2CCCCC(=O)*)N1; Ahx = NCCCCCC(=O)O
T1: rabbit muscle aldolase (Oryctolagus cuniculus, UniProt P00883)
T1 sequence (P00883 1-364): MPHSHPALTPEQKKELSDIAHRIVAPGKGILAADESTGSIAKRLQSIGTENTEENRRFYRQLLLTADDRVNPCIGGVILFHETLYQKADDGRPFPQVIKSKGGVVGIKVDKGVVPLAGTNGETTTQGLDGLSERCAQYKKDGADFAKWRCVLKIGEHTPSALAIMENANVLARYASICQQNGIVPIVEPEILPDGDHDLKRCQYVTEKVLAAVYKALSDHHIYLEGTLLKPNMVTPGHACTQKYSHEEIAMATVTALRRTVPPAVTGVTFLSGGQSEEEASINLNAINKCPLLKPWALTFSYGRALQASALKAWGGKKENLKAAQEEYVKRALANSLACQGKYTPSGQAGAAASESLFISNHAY

B1: RH1 C-terminal cytoplasmic tail peptide (peptide)
peptide: {Biotin-Ahx}-KQEDKEQEKQQQNDFVCDNNKMDDKSTQKYGRNQEEVMEISFDNDYI
B2: RH4 C-terminal cytoplasmic tail peptide (peptide)
peptide: {Biotin-Ahx}-EDEVEDEVEDEDENENEVENENEDFNDI
B3: rabbit muscle aldolase (enzyme, UniProt P00883 1-364, looked up)
chain: T1 sequence (P00883 1-364)

Tests used:
yeast GAPDH = test: GAPDH pulldown assay with biotinylated peptides on streptavidin-agarose beads; type: binding; conditions: pulldown competition, 10 mM NADH
Method in brief: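 Test peptides carried an N-terminal biotin–Ahx linker, were dissolved in 20 mM Tris-HCl pH 8.0 at 0.5 mg/ml, and were bound to streptavidin-agarose for 1 h at RT, then washed. After four washes, bound protein was boiled in reducing LDS buffer and run on 4–12% bis-Tris gels.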

rabbit muscle aldolase [1] = target: T1, rabbit muscle aldolase; test: SPR analysis of aldolase binding to immobilized peptides; conditions: SPR sensorgrams, aldolase 50 to 800 nM
Method in brief: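 CM5 chips at 25°C carried amine-coupled NeutrAvidin with captured biotinylated peptides (0.5 µg/ml). Rabbit muscle aldolase was injected in 10 mM HEPES pH 7.5/100 mM KCl/0.5 mM EDTA/1 mM MgCl₂/0.2% Tween 20, with F1-6P added in some runs. Flow was 20 µl/min, with 4 min association and 10 min dissociation, and glycine pH 2.5 regeneration. NeutrAvidin-only reference cells were subtracted. ka and kd came from global fits to a 1:1 Langmuir or a two-state model.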

GAPDH = test: SPR analysis of GAPDH binding to immobilized peptides; design: species or system yeast; conditions: curves did not fit the 1:1 or the two-state model, no KD determined
[2] = target: BAEBL (EBA140) C-terminal cytoplasmic tail peptide (Plasmodium falciparum); test: SPR
rabbit muscle aldolase [3] = target: B3; test: SPR
[4] = target: B1; test: SPR
[5] = target: B2; test: SPR

With YMFDQQINVVNSDLYSEGIYDDTTTF [JESEBL] the “GAPDH binding on adding the cofactor NADH” value (yeast GAPDH) was “blocked”, the “binding to aldolase by SPR (qualitative)” value (rabbit muscle aldolase [1]) was “not to bind; also recorded: no binding was seen” and the “GAPDH binding by SPR (qualitative)” value (GAPDH) was “demonstrated binding”.

“yeast GAPDH (glyceraldehyde-3-phosphate dehydrogenase) (from UniProt P00359 1-332) (enzyme)” gave a Kd [2] of 461 nM, a ka1 (two-state model, step 1) [2] of 10200 M^-1 S^-1 and a kd1 (two-state model, step 1) [2] of 0.016 s⁻¹. The kd2 (two-state model, step 2) [2] was 0.003 s⁻¹.

Molecule {Biotin-Ahx}-ETLGEEDKDLDEPEQFRLPEENEWN [TRAP (thrombospondin-related anonymous protein) C-terminal cytoplasmic tail peptide] has a Kd (rabbit muscle aldolase [3]) of 106 nM.

Work on {Biotin-Ahx}-NDHLSNYADKEEIIEIVFDENEEKYF [RH2b C-terminal cytoplasmic tail peptide] yielded a Kd (rabbit muscle aldolase [3]) of 214 nM, a koff (rabbit muscle aldolase [3]) of 0.000183 s⁻¹ and a kon (rabbit muscle aldolase [3]) of 856 M⁻¹ s⁻¹.

With B1 the Kd (rabbit muscle aldolase [3]) was 61 nM.

B2 was tested, and the Kd (rabbit muscle aldolase [3]) was 47 nM.

In the case of B3, the “ka1 (two-state model, step 1)” value [4] is reported as 45400 M^-1 S^-1, the “ka2 (two-state model, step 2)” value [4] is reported as 0.018 s⁻¹ and the “kd1 (two-state model, step 1)” value [4] is reported as 0.082 s⁻¹. For the same molecule, the “kd2 (two-state model, step 2)” value [4] was 0.000647 s⁻¹, the “ka1 (two-state model, step 1)” value [5] was 16000 M^-1 S^-1 and the “ka2 (two-state model, step 2)” value [5] was 0.012 s⁻¹. For the same molecule, the “kd1 (two-state model, step 1)” value [5] was 0.034 s⁻¹ and the “kd2 (two-state model, step 2)” value [5] was 0.000269 s⁻¹.

Reference: publication PMC3448169 (mBio, 2012)
